ChEMBL document CHEMBL1152935, “Synthesis and structure-activity relationships of radicicol derivatives and WNT-5A expression inhibitory activity” (Bioorg Med Chem, 2009)

test: Inhibition of WNT5A mRNA expression in human dermal papilla cells after 24 hrs by quantigene assay; type: functional, cell-based; details: not given
In short: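 Human dermal papilla cells (gift, fifth subculture) in MEM with 12% FBS, seeded at 1 × 10⁴ cells/well, cultured overnight, then exposed 24 h to compounds or no-compound medium. WNT-5A mRNA quantified by branched-DNA QuantiGene: lysates on capture plate, WNT-5A probes 53 °C 20 h, amplifier then alkaline phosphatase probe each 46 °C 1 h, Lumi-Phos Plus 46 °C 30 min, luminescence read. IC50 reported.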

Row | IC50 [µM] | Compound
1 | > 50 | C[C@@H]1C[C@@H](O)[C@H](Cl)/C=C\C=C\C(=O)Cc2c(Cl)c(O)cc(O)c2C(=O)O1
2 | 13.3 | C[C@@H]1C[C@@H](O)C(Cl)/C=C\C=C\C(=O)Cc2c(Cl)c(O)cc(O)c2C(=O)O1 (single isomer, unassigned)

same assay, conditions: Homo sapiens, 24 h

Row | Compound | IC50 [µM]
3 | C[C@@H]1C[C@H]2O[C@@H]2CC/C=C/[C@@H](O)Cc2c(Cl)c(O)cc(O)c2C(=O)O1 | > 100
4 | C[C@@H]1C[C@H]2O[C@@H]2C/C=C/C[C@@H](O)Cc2c(Cl)c(O)cc(O)c2C(=O)O1 | > 50
5 | C[C@@H]1C[C@H]2O[C@@H]2CC/C=C/[C@H](O)Cc2c(Cl)c(O)cc(O)c2C(=O)O1 | 1.89
6 | C[C@@H]1C[C@H]2O[C@@H]2CCCC[C@@H](O)Cc2c(Cl)c(O)cc(O)c2C(=O)O1 | > 100
7 | C[C@@H]1C[C@H]2O[C@@H]2C/C=C/C[C@H](O)Cc2c(Cl)c(O)cc(O)c2C(=O)O1 | > 50
8 | C[C@@H]1C/C=C/CC/C=C/[C@H](O)Cc2cc(O)cc(O)c2C(=O)O1 | > 50
9 | COc1cc(O)c2c(c1Cl)C[C@@H](O)/C=C/CC[C@H]1O[C@@H]1C[C@@H](C)OC2=O | > 100
10 | C[C@@H]1C[C@@H](O)CC/C=C/CC(=O)Cc2c(Cl)c(O)cc(O)c2C(=O)O1 | > 50
11 | C[C@@H]1CC(O)C2C=CC(CC(=O)Cc3c(Cl)c(O)cc(O)c3C(=O)O1)O2 (stereo partly drawn) | > 50
12 | C[C@@H]1C[C@H]2O[C@@H]2C/C=C/CC(=O)Cc2c(Cl)c(O)cc(O)c2C(=O)O1 | 7.69
13 | CO/N=C1/C=C/C=C\[C@H]2O[C@@H]2C[C@@H](C)OC(=O)c2c(O)cc(O)c(Cl)c2C1 | 1.22
14 | C[C@@H]1C[C@H]2O[C@@H]2CC/C=C/[C@H](O)Cc2cc(O)cc(O)c2C(=O)O1 | 13.2
15 | C[C@@H]1C[C@H]2O[C@@H]2[C@H](Sc2ccccc2)CCCC(=O)Cc2c(Cl)c(O)cc(O)c2C(=O)O1 | > 50
16 | C[C@@H]1C[C@@H](O)[C@@H](O)/C=C\C=C\C(=O)Cc2c(Cl)c(O)cc(O)c2C(=O)O1 | > 50
17 | C[C@@H]1C[C@H]2O[C@@H]2\C=C/C=C/C(=N\OCc2ccccc2)Cc2c(Cl)c(O)cc(O)c2C(=O)O1 | 0.51
18 | C[C@@H]1C/C=C/CC/C=C/[C@@H](O)Cc2cc(O)cc(O)c2C(=O)O1 | > 50
19 | C[C@@H]1C[C@H]2S[C@@H]2/C=C\C=C\C(=O)Cc2c(Cl)c(O)cc(O)c2C(=O)O1 | 9.13
20 | C[C@@H]1C[C@H]2O[C@@H]2\C=C/C=C/C(=N/OCc2ccccc2)Cc2c(Cl)c(O)cc(O)c2C(=O)O1 | 0.06
21 | C[C@@H]1C[C@H]2OC(=O)O[C@H]2/C=C\C=C\C(=O)Cc2c(Cl)c(O)cc(O)c2C(=O)O1 | 15.7
22 | C[C@@H]1C[C@H]2O[C@@H]2CC/C=C/C(=O)Cc2cc(O)cc(O)c2C(=O)O1 [MONOCILLIN III] | 9.43
23 | C[C@@H]1C[C@H]2O[C@@H]2/C=C\C=C\C(=O)Cc2cc(O)cc(O)c2C(=O)O1 [MONOCILLIN I] | 1.93
24 | C[C@@H]1C[C@H]2O[C@@H]2/C=C\C=C\C(=O)Cc2c(Cl)c(O)cc(O)c2C(=O)O1 [RADICICOL] | 0.19
25 | C[C@@H]1C[C@H]2O[C@@H]2CCCCC(=O)Cc2c(Cl)c(O)cc(O)c2C(=O)O1 [TETRAHYDRORADICICOL] | 2.24

The next lines start with the values.

Row | IC50 [µM] | Compound
26 | 5.89 | C[C@@H]1C[C@H]2O[C@@H]2CCCC[C@H](O)Cc2c(Cl)c(O)cc(O)c2C(=O)O1
27 | 0.5 | CC(=O)S[C@@H]1/C=C\CC(=O)Cc2c(Cl)c(O)cc(O)c2C(=O)O[C@H](C)C[C@H]2O[C@@H]21
28 | 2.07 | C[C@@H]1C[C@H]2O[C@@H]2/C=C\C=C\[C@H](O)Cc2c(Cl)c(O)cc(O)c2C(=O)O1
29 | > 50 | C[C@@H]1C[C@@H](O)CCCCCC(=O)Cc2c(Cl)c(O)cc(O)c2C(=O)O1
30 | 0.27 | C[C@@H]1C[C@H]2O[C@@H]2C(Sc2ccccc2)/C=C\CC(=O)Cc2c(Cl)c(O)cc(O)c2C(=O)O1 (stereo partly drawn)
31 | > 100 | COc1cc(OC)c2c(c1Cl)C[C@@H](O)/C=C/CC[C@H]1O[C@@H]1C[C@@H](C)OC2=O
32 | > 100 | CC(=O)Oc1cc(OC(C)=O)c2c(c1Cl)CC(OC(C)=O)/C=C/CC[C@H]1O[C@@H]1C[C@@H](C)OC2=O (stereo partly drawn)
33 | > 50 | C[C@@H]1CCCCCCCC(=O)Cc2cc(O)cc(O)c2C(=O)O1
34 | 0.15 | CO\N=C1/C=C/C=C\[C@H]2O[C@@H]2C[C@@H](C)OC(=O)c2c(O)cc(O)c(Cl)c2C1
35 | > 50 | C[C@@H]1C[C@@H](O)C/C=C\CCC(=O)Cc2c(Cl)c(O)cc(O)c2C(=O)O1
36 | 2.34 | CC(=O)S[C@@H]1/C=C/CC(=O)Cc2c(Cl)c(O)cc(O)c2C(=O)O[C@H](C)C[C@H]2O[C@@H]21
37 | 0.26 | C[C@@H]1C[C@H]2O[C@@H]2\C=C/C=C/C(=N\O)Cc2c(Cl)c(O)cc(O)c2C(=O)O1
38 | 3.76 | COc1cc(OC)c2c(c1Cl)CC(=O)/C=C/C=C\[C@H]1O[C@@H]1C[C@@H](C)OC2=O [DIMETHYL RADICICOL]
39 | 2.64 | C[C@H]1C[C@H]2O[C@@H]2CC/C=C/C(=O)Cc2c(Cl)c(O)cc(O)c2C(=O)O1 [POCHONIN A]
40 | 0.3 | CC(=O)Oc1cc(OC(C)=O)c2c(c1Cl)CC(=O)/C=C/C=C\[C@H]1O[C@@H]1C[C@@H](C)OC2=O [RADICICOL DIACETATE]
41 | 15 | C[C@@H]1C[C@H]2O[C@@H]2CCCCC(=O)Cc2cc(O)cc(O)c2C(=O)O1 [TETRAHYDROMONOCILLIN I]

test: Inhibition of HSP90; details: not given

Row | IC50 [nM] | Compound
42 | 90 | C[C@H]1C[C@H]2O[C@@H]2CC/C=C/C(=O)Cc2c(Cl)c(O)cc(O)c2C(=O)O1 [POCHONIN A]

test: Cytotoxicity against human dermal papilla cells by Alamar blue assay; type: cell-based; details: read-out: TC50 (the source's name)
In short: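 Dermal papilla cells seeded at 5 × 10³ cells/well, grown 16 h in MEM with 12% FBS, then given medium with or without test compounds for 24 h. Medium swapped for one containing 10% Alamar Blue and cells cultured 4 h more; fluorescence read at Ex 544 nm/Em 590 nm. TC50 reported.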

Row | Compound | CC50 [µM]
43 | C[C@@H]1C[C@H]2O[C@@H]2CCCC[C@H](O)Cc2c(Cl)c(O)cc(O)c2C(=O)O1 | > 100
44 | C[C@@H]1C[C@H]2O[C@@H]2CC/C=C/[C@@H](O)Cc2c(Cl)c(O)cc(O)c2C(=O)O1 | > 100
45 | C[C@@H]1C[C@H]2O[C@@H]2CC/C=C/[C@H](O)Cc2c(Cl)c(O)cc(O)c2C(=O)O1 | > 100
46 | C[C@@H]1C[C@H]2O[C@@H]2CCCC[C@@H](O)Cc2c(Cl)c(O)cc(O)c2C(=O)O1 | > 100
47 | CC(=O)S[C@@H]1/C=C\CC(=O)Cc2c(Cl)c(O)cc(O)c2C(=O)O[C@H](C)C[C@H]2O[C@@H]21 | > 100
48 | C[C@@H]1C[C@H]2O[C@@H]2/C=C\C=C\[C@H](O)Cc2c(Cl)c(O)cc(O)c2C(=O)O1 | > 100
49 | C[C@@H]1C[C@H]2O[C@@H]2C/C=C/CC(=O)Cc2c(Cl)c(O)cc(O)c2C(=O)O1 | > 100
50 | CO/N=C1/C=C/C=C\[C@H]2O[C@@H]2C[C@@H](C)OC(=O)c2c(O)cc(O)c(Cl)c2C1 | > 100
51 | C[C@@H]1C[C@H]2O[C@@H]2CC/C=C/[C@H](O)Cc2cc(O)cc(O)c2C(=O)O1 | > 100
52 | C[C@@H]1C[C@H]2O[C@@H]2C(Sc2ccccc2)/C=C\CC(=O)Cc2c(Cl)c(O)cc(O)c2C(=O)O1 (stereo partly drawn) | > 50
53 | C[C@@H]1C[C@H]2O[C@@H]2[C@H](Sc2ccccc2)CCCC(=O)Cc2c(Cl)c(O)cc(O)c2C(=O)O1 | > 50
54 | C[C@@H]1C[C@H]2O[C@@H]2\C=C/C=C/C(=N\OCc2ccccc2)Cc2c(Cl)c(O)cc(O)c2C(=O)O1 | 65.6
55 | CO\N=C1/C=C/C=C\[C@H]2O[C@@H]2C[C@@H](C)OC(=O)c2c(O)cc(O)c(Cl)c2C1 | > 100
56 | C[C@@H]1C[C@H]2S[C@@H]2/C=C\C=C\C(=O)Cc2c(Cl)c(O)cc(O)c2C(=O)O1 | 28.2
57 | C[C@@H]1C[C@H]2O[C@@H]2\C=C/C=C/C(=N/OCc2ccccc2)Cc2c(Cl)c(O)cc(O)c2C(=O)O1 | 42.1
58 | C[C@@H]1C[C@H]2OC(=O)O[C@H]2/C=C\C=C\C(=O)Cc2c(Cl)c(O)cc(O)c2C(=O)O1 | 28.1
59 | CC(=O)S[C@@H]1/C=C/CC(=O)Cc2c(Cl)c(O)cc(O)c2C(=O)O[C@H](C)C[C@H]2O[C@@H]21 | > 100
60 | C[C@@H]1C[C@H]2O[C@@H]2\C=C/C=C/C(=N\O)Cc2c(Cl)c(O)cc(O)c2C(=O)O1 | 89.5
61 | C[C@@H]1C[C@@H](O)C(Cl)/C=C\C=C\C(=O)Cc2c(Cl)c(O)cc(O)c2C(=O)O1 (single isomer, unassigned) | 42
62 | COc1cc(OC)c2c(c1Cl)CC(=O)/C=C/C=C\[C@H]1O[C@@H]1C[C@@H](C)OC2=O [DIMETHYL RADICICOL] | 8.4
63 | C[C@@H]1C[C@H]2O[C@@H]2CC/C=C/C(=O)Cc2cc(O)cc(O)c2C(=O)O1 [MONOCILLIN III] | 28.9
64 | C[C@@H]1C[C@H]2O[C@@H]2/C=C\C=C\C(=O)Cc2cc(O)cc(O)c2C(=O)O1 [MONOCILLIN I] | 2.9
65 | C[C@H]1C[C@H]2O[C@@H]2CC/C=C/C(=O)Cc2c(Cl)c(O)cc(O)c2C(=O)O1 [POCHONIN A] | 57.3
66 | CC(=O)Oc1cc(OC(C)=O)c2c(c1Cl)CC(=O)/C=C/C=C\[C@H]1O[C@@H]1C[C@@H](C)OC2=O [RADICICOL DIACETATE] | 29.1
67 | C[C@@H]1C[C@H]2O[C@@H]2/C=C\C=C\C(=O)Cc2c(Cl)c(O)cc(O)c2C(=O)O1 [RADICICOL] | 15.3
68 | C[C@@H]1C[C@H]2O[C@@H]2CCCCC(=O)Cc2c(Cl)c(O)cc(O)c2C(=O)O1 [TETRAHYDRORADICICOL] | > 100
